Test results as given in ChEMBL document CHEMBL1159121, “Synthesis, in vitro structure-activity relationship, and in vivo studies of 2-arylthiazolidine-4-carboxylic acid amides as anticancer agents” (Bioorg Med Chem, 2010).

Assays:
[1] = Antiproliferative activity against mouse B16-F1 cells after 48 hrs by SRB assay; assay type: functional, cell-based; settings: B16-F1, 48 h
Method in brief: (§1)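 Melanoma lines and control fibroblasts grown at 37 °C, 5% CO2, then exposed to a wide concentration range for 48 h in round-bottom 96-well plates. Fixed with 10% TCA, stained with SRB, protein read at 560 nm. IC50 (50% growth inhibition versus untreated) obtained by nonlinear regression.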

[2] = Antiproliferative activity against human WM164 cells after 48 hrs by SRB assay; assay type: functional, cell-based; settings: WM164, 48 h; method in brief: as §1
[3] = Selectivity ratio of IC50 for human fibroblasts to IC50 for human melanoma cells; assay type: ADME; settings: human fibroblasts and human melanoma cells, read-out: Ratio IC50
A-375 = assay: Antiproliferative activity against human A375 cells after 48 hrs by SRB assay; assay type: functional, cell-based; settings: A-375, 48 h; method in brief: as §1
[4] = Cytotoxicity against human fibroblasts after 48 hrs by SRB assay; assay type: cell-based; settings: Fibroblast; method in brief: as §1
DU-145 = assay: Antiproliferative activity against human DU145 cells after 96 hrs by SRB assay; assay type: functional, cell-based; settings: DU-145, 96 h
Method in brief: (§2)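 Prostate lines in RPMI1640/10% FBS; RH7777 in DMEM/10% FBS. Cells TCA-fixed, stained with 0.4% SRB, absorbance read at 540 nm. IC50 from nonlinear regression of % survival against concentration.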

PC-3 = assay: Antiproliferative activity against human PC3 cells after 96 hrs by SRB assay; assay type: functional, cell-based; settings: PC-3, 96 h
RH7777 [5] = assay: Cytotoxicity against rat RH7777 cells after 96 hrs by SRB assay; assay type: cell-based; settings: RH7777, 96 h; method in brief: as §2
LNCaP = assay: Antiproliferative activity against human LNCAP cells after 96 hrs by SRB assay; assay type: functional, cell-based; method in brief: as §2
PPC-1 = assay: Antiproliferative activity against human PPC1 cells after 96 hrs by SRB assay; assay type: functional, cell-based; settings: PPC-1, 96 h; method in brief: as §2
RH7777 [6] = assay: Selectivity ratio of IC50 for rat RH7777 cells to IC50 for human prostate cancer cells
Method in brief: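 Ratio of RH7777 IC50 to the mean IC50 over four prostate lines (DU 145, PC-3, LNCaP, PPC-1). Prostate lines grown in RPMI1640/10% FBS and RH7777 in DMEM/10% FBS. Read by SRB (0.4%) at 540 nm; IC50 by nonlinear regression.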

SMILES | IC50 [1] [µM] | IC50 [2] [µM] | selectivity ratio [3] | IC50 (A-375) [µM] | IC50 [4] [µM] | IC50 (DU-145) [µM] | IC50 (PC-3) [µM] | IC50 (RH7777 [5]) [µM] | IC50 (LNCaP) [µM] | IC50 (PPC-1) [µM] | Ratio IC50 (RH7777 [6])
CNC(=O)c1cc(Oc2ccc(NC(=O)Nc3ccc(Cl)c(C(F)(F)F)c3)cc2)ccn1 [SORAFENIB] | 4.9 | 5 | 3 | – | – | – | – | – | – | – | –
CCCCCCCCCCCCCCCCNC(=O)[C@@H](N)CSC | – | 14.4 | – | 12.9 | 61.2 | – | – | – | – | – | –
CC(=O)Nc1ccc(C2N[C@H](C(=O)Nc3nc4ccccc4s3)CS2)cc1 (mixture of isomers) | 55.3 | > 100 | – | 45.9 | > 100 | > 20 | > 20 | > 20 | > 20 | > 20 | –
CCCCCCCCCCNC(=O)[C@@H]1CSC(c2cc(OC)c(OC)c(OC)c2)N1 (mixture of isomers) | – | – | – | – | – | 4.1 | 4.4 | 6 | 2.2 | 2.1 | –
CCCCCCCCCCCCCCNC(=O)[C@H]1CSC(c2cc(OC)c(OC)c(OC)c2)N1 (mixture of isomers) | – | – | – | – | – | 2.1 | 2.9 | 5.8 | 1.9 | 0.7 | –
CC(=O)Nc1ccc(C2N[C@H](C(=O)NC34CC5CC(CC(C5)C3)C4)CS2)cc1 (mixture of isomers) | 96.5 | 128 | – | 138 | > 100 | > 20 | > 20 | > 20 | 5.7 | > 20 | –
CCCCCCCCCCCCCCCCNC(=O)[C@@H]1CSC(c2ccc(N(C)C)cc2)N1 (mixture of isomers) | 6.7 | 1.5 | 6.3 | 1.8 | 21 | 3.2 | 6 | 10 | 1.4 | 0.4 | 3.6
CCCCCCCCC/C=C\CCCCCCCNC(=O)[C@@H]1CSC(c2cc(OC)c(OC)c(OC)c2)N1 (mixture of isomers) | 4.7 | 1.3 | 1.7 | 2.4 | 4.8 | 1.2 | 1.5 | 8.4 | 0.7 | 0.5 | 8.6
CCCCCCCCCCCCCCCCNC(=O)[C@@H]1CSC(c2ccc(NS(C)(=O)=O)cc2)N1 (mixture of isomers) | 114 | 18.6 | – | 50.6 | > 100 | > 20 | > 20 | > 20 | 4.8 | 1.1 | –
CCCCCCCCCCCCCCCCNC(=O)[C@@H]1CSC(c2ccccc2)N1 (mixture of isomers) | – | 0.7 | – | – | 2.2 | – | – | – | – | – | –
CCCCCCCCCCCCCCCCNC(=O)[C@@H]1CSC(c2ccc(N)cc2)N1 (mixture of isomers) | – | – | – | – | – | 2.6 | 2.4 | 9.4 | 1.5 | 0.6 | 5.3
CCCCCCCCNC(=O)[C@@H]1CSC(c2cc(OC)c(OC)c(OC)c2)N1 (mixture of isomers) | – | – | – | – | – | 17.3 | > 20 | > 20 | 2.7 | 14 | –
CCCCCCCCCCCCCCCCNC(=O)[C@@H]1CSC(c2ccc(NC(N)=O)cc2)N1 (mixture of isomers) | – | 1.7 | 1.8 | 3.6 | 7.2 | 3.2 | 2.5 | 6.7 | 1.8 | 0.5 | 3.4
CCCCCCCCCCCCNC(=O)[C@@H]1CSC(c2cc(OC)c(OC)c(OC)c2)N1 (mixture of isomers) | – | – | – | – | – | 2.8 | 2.9 | 6.5 | 1.4 | 1 | –
CCCCCCCCC/C=C/CCCCCCCNC(=O)[C@@H]1CSC(c2ccccc2)N1 (mixture of isomers) | 10.1 | – | 2.1 | 5.3 | 12.4 | 1.5 | 2.1 | 8.9 | 1.4 | 0.6 | 6.5
CCCCCCCCCCCCCCCCNC(=O)[C@@H]1CSC(c2ccc(OC)cc2)N1 (mixture of isomers) | 2.3 | 1 | 5.1 | 1.5 | – | 2.2 | 2.7 | 8.4 | 1.1 | 0.4 | 5.3
CCCCCCCCCCCCCCCCNC(=O)CNCc1ccc(NC(C)=O)cc1 | – | 10.2 | – | 11.9 | 24 | – | – | – | – | – | –
CCCCCCCCCCCCCCCCOC(=O)[C@@H]1CSC(c2ccc(NC(C)=O)cc2)N1 (mixture of isomers) | 41.9 | 18.5 | – | 28 | > 100 | > 20 | > 20 | > 20 | > 20 | > 20 | –
CC(=O)Nc1ccc(C2N[C@H](C(=O)NC3C4CC5CC(C4)CC3C5)CS2)cc1 (mixture of isomers) | 108 | 64.4 | – | 66 | > 100 | > 20 | > 20 | > 20 | 9.7 | > 20 | –
CCCCCCCCCCCCCCNC(=O)[C@@H]1CSC(c2cc(OC)c(OC)c(OC)c2)N1 (mixture of isomers) | – | – | – | – | – | 2.2 | 2.6 | 6.1 | 2 | 0.6 | –
CCCCCCCCCCCCNC(=O)[C@@H]1CSC(c2ccc(N)cc2)N1 (mixture of isomers) | – | – | – | – | – | 2.4 | 2.9 | 7.3 | 2 | 1.2 | 3.4
CCCCCCCCCCCCCCCCCCN(C)C(=O)[C@@H]1CSC(c2ccc(NC(C)=O)cc2)N1 (mixture of isomers) | 18.9 | 10.7 | – | 20.6 | > 100 | 3.9 | 3.7 | 9.2 | 1.8 | 0.8 | 3.6
CCCCCCCCCCCCCCCCNC(=O)[C@H](CSC)NCc1ccc(NC(C)=O)cc1 | – | 145 | – | 108 | > 100 | – | – | – | – | – | –
CN(C)/N=N/c1[nH]cnc1C(N)=O [DACARBAZINE] | > 100 | > 100 | – | > 100 | > 100 | – | – | – | – | – | –
CCCCCCCCCCCCCCCCNC(=O)[C@@H](N)CSCc1ccccc1 | – | 12.8 | – | 15.1 | 16.4 | – | – | – | – | – | –
CC(=O)Nc1ccc(C2N[C@H](C(=O)Nc3ccc4c(c3)Cc3ccccc3-4)CS2)cc1 (mixture of isomers) | – | – | 11.3 | – | – | – | – | – | – | – | –
